Measurements from ChEMBL document CHEMBL1140304, “Design and synthesis of potent inhibitors of plasmepsin I and II: X-ray crystal structure of inhibitor in complex with plasmepsin II” (J Med Chem, 2005).

What was measured:
Plasmodium falciparum = test: Percentage inhibition of parasite growth in human erythrocytes at 5 uM; assay type: functional
Method in brief: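 Synchronous P. falciparum 3D7 early trophozoites at ~1% haematocrit and 1% parasitaemia, with [3H]hypoxanthine at 10 µCi/mL. Compound (1-5 µM final) or DMSO (max 1% v/v) was added. Cultures ran 30 h at 37 °C in gassed boxes to mature schizonts, then were harvested onto filters for β-counting. Uptake was expressed relative to DMSO controls; four independent experiments.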

Plasmepsin I = Plasmepsin I (Plasmodium falciparum, UniProt P39898); test: Inhibitory concentration against the plasmepsin-1 of Plasmodium falciparum
Method in brief: (§1)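 Fluorogenic assay in 100 mM sodium acetate (pH 4.5), 10% glycerol and 0.01% Tween 20, with 3 µM DABCYL/EDANS peptide substrate. Enzymes: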

Plasmepsin II = Plasmepsin II (Plasmodium falciparum, UniProt P46925); test: Inhibitory concentration against the plasmepsin-2 of Plasmodium falciparum; method in brief: as §1
Cathepsin D = Cathepsin D (Homo sapiens, UniProt P07339); test: Inhibitory concentration against the human Cathepsin D; method in brief: as §1
Sequence of Cathepsin D (P07339 65-162 limits assumed): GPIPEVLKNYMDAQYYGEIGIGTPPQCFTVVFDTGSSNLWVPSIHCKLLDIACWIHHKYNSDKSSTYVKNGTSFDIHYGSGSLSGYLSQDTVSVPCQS
Sequence of Cathepsin D (P07339 169-412 limits assumed): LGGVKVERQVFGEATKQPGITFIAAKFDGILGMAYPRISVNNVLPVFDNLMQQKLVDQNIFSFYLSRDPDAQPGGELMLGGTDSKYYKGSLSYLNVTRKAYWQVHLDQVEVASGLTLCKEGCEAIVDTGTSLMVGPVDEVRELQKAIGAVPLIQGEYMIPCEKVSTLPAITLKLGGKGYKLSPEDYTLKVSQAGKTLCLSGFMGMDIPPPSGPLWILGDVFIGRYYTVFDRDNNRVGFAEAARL

Sequence of Plasmepsin II (P46925 whole entry): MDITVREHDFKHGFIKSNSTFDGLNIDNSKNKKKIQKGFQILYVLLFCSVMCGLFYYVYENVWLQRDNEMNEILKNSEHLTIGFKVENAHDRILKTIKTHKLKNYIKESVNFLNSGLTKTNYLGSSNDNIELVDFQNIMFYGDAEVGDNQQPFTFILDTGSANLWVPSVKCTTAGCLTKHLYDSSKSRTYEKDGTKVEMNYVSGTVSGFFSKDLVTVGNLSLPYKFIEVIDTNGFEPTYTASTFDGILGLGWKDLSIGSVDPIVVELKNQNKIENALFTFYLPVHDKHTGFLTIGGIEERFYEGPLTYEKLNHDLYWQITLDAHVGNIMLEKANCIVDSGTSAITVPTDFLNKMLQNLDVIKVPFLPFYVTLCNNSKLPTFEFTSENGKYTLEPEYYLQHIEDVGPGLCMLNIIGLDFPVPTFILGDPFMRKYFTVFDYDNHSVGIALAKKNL
Sequence of Plasmepsin I (P39898 whole entry): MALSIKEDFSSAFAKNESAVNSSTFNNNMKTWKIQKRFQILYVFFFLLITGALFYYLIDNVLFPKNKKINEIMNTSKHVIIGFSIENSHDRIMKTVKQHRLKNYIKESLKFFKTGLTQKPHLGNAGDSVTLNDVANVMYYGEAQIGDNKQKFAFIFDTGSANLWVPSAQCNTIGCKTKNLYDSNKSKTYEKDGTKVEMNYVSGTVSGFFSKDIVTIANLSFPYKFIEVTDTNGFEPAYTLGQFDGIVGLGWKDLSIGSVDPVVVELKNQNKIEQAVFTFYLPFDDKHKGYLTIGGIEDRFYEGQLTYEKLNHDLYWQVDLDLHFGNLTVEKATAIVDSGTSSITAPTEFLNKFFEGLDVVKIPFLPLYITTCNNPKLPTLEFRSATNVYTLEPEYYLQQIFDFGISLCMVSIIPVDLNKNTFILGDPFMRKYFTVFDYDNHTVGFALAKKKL

SMILES | Ki (Plasmepsin I) [µM] | Ki (Plasmepsin II) [µM] | Ki (Cathepsin D) [µM] | inhibition at 5 µM (Plasmodium falciparum) [%]
O=C(C[C@H](O)[C@H](COCc1ccc(Br)cc1)NC(=O)c1c(F)cc(F)cc1F)NC1CCCCC1 | – | – | – | 0
CC(C)C[C@H](NC(=O)[C@H](C)NC(=O)C[C@H](O)[C@H](COCc1ccc(Br)cc1)NC(=O)[C@@H](NC(=O)c1ccccn1)C(C)C)C(N)=O | – | – | – | 51
CC(C)C[C@H](NC(=O)[C@H](C)NC(=O)C[C@H](O)[C@H](COCc1ccc(Br)cc1)NC(=O)c1c(F)cc(F)cc1F)C(N)=O | – | – | – | 10
COc1cccc(CCNC(=O)C[C@H](O)[C@H](COCc2ccc(-c3ccccc3)cc2)NC(=O)c2c(F)cc(F)cc2F)c1 | 0.116 | 0.308 | > 5.9 | –
COc1cccc(CCNC(=O)C[C@H](O)[C@H](COCc2ccc(-c3ccsc3)cc2)NC(=O)c2c(F)cc(F)cc2F)c1 | 0.221 | 0.693 | 1.88 | –
O=C(C[C@H](O)[C@H](COCc1ccc(-c2ccsc2)cc1)NC(=O)c1c(F)cc(F)cc1F)NC1CCCCC1 | 0.278 | 0.26 | 4.94 | –
COc1cccc(CCNC(=O)C[C@H](O)[C@H](COCc2ccc(Br)cc2)NC(=O)c2c(F)cc(F)cc2F)c1 | – | – | – | 29
O=C(C[C@H](O)[C@H](COCc1ccc(-c2ccccc2)cc1)NC(=O)c1c(F)cc(F)cc1F)NC1CCCCC1 | 0.188 | 0.214 | > 3.6 | –
CC(C)C[C@H](NC(=O)[C@H](C)NC(=O)C[C@H](O)[C@H](COCc1ccc(-c2ccccc2)cc1)NC(=O)c1c(F)cc(F)cc1F)C(N)=O | 0.0059 | 0.048 | 1.73 | –

Continued, in another order:

Ki (Plasmepsin I) [µM] | Ki (Plasmepsin II) [µM] | Ki (Cathepsin D) [µM] | SMILES | inhibition at 5 µM (Plasmodium falciparum) [%]
0.0033 | 0.019 | 2.7 | CC(C)C[C@H](NC(=O)[C@H](C)NC(=O)C[C@H](O)[C@H](COCc1ccc(-c2ccc3c(c2)OCO3)cc1)NC(=O)c1c(F)cc(F)cc1F)C(N)=O | –
0.001 | 0.0057 | 0.032 | CC(C)C[C@H](NC(=O)[C@H](C)NC(=O)C[C@H](O)[C@H](COCc1cccc(Br)c1)NC(=O)[C@@H](NC(=O)c1ccccn1)C(C)C)C(N)=O | 55
0.0004 | 0.0011 | 0.0007 | CC(C)C[C@H](NC(=O)[C@H](C)NC(=O)C[C@H](O)[C@H](COCc1ccc(-c2ccc3c(c2)OCO3)cc1)NC(=O)[C@@H](NC(=O)c1ccccn1)C(C)C)C(N)=O | 83
0.0003 | 0.0011 | 0.0032 | CC(C)C[C@H](NC(=O)[C@H](C)NC(=O)C[C@H](O)[C@H](COCc1ccc(-c2ccsc2)cc1)NC(=O)[C@@H](NC(=O)c1ccccn1)C(C)C)C(N)=O | 46
0.0003 | 0.0009 | 0.0025 | CC(C)C[C@H](NC(=O)[C@H](C)NC(=O)C[C@H](O)[C@H](COCc1ccc(-c2ccccc2)cc1)NC(=O)[C@@H](NC(=O)c1ccccn1)C(C)C)C(N)=O | 70
0.0007 | 0.0044 | 0.0039 | CC(C)C[C@H](NC(=O)[C@H](C)NC(=O)C[C@H](O)[C@H](COCc1cccc(-c2ccccc2)c1)NC(=O)[C@@H](NC(=O)c1ccccn1)C(C)C)C(N)=O | –
0.0019 | 0.016 | 0.481 | CCCCNC(=O)C[C@H](O)[C@H](COCc1ccc(-c2ccccc2)cc1)NC(=O)[C@@H](NC(=O)c1ccccn1)C(C)C | –
0.001 | 0.013 | 0.241 | CCCCNC(=O)C[C@H](O)[C@H](COCc1ccc(-c2ccsc2)cc1)NC(=O)[C@@H](NC(=O)c1ccccn1)C(C)C | 9
0.0021 | 0.055 | 1.44 | CC(C)C[C@H](NC(=O)[C@H](C)NC(=O)C[C@H](O)[C@H](COCc1ccc(-c2ccsc2)cc1)NC(=O)c1c(F)cc(F)cc1F)C(N)=O | –
0.0027 | 0.045 | 0.685 | CCCCNC(=O)C[C@H](O)[C@H](COCc1ccc(-c2ccc3c(c2)OCO3)cc1)NC(=O)[C@@H](NC(=O)c1ccccn1)C(C)C | –
0.0004 | 0.0019 | 0.0016 | CC(C)C[C@H](NC(=O)[C@H](C)NC(=O)C[C@H](O)[C@H](COCc1cccc(-c2ccsc2)c1)NC(=O)[C@@H](NC(=O)c1ccccn1)C(C)C)C(N)=O | 65
